The values below come from ChEMBL document CHEMBL1149778, “Synthesis of some novel 2,4-disubstituted thiazoles as possible antimicrobial agents” (2008).

Test [1] deals with Aspergillus fumigatus. Nature of the test: Antifungal activity against Aspergillus fumigatus NCIM No.902 by serial plate dilution method. Type of test: functional.
Test [2] relates to Pseudomonas aeruginosa. Nature of the test: Antibacterial activity against Pseudomonas aeruginosa ATTC 27853 after 16 to 18 hrs by serial plate dilution method. The settings on record: ATCC27853. Type of test: functional. The method, boiled down: (§1)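 MIC by broth serial dilution: compound serially diluted in Mueller-Hinton broth, tubes adjusted to […] with phosphate buffer. Standardized bacterial suspension inoculated, incubated 16-18 h at 37 °C. MIC read as the lowest concentration with no visible growth.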

Test [3] concerns Talaromyces marneffei. Nature of the test: Antifungal activity against Penicillium marneffei assessed as zone of inhibition by serial plate dilution method. Type of test: functional. A digest of the protocol: (§2)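 Sabouraud agar (peptone, D-glucose, agar; pH 5.7), 20 ml per dish, lawned with a saline spore suspension from a loopful of fungus. Excess decanted, plates dried 1 h at 37 °C. Wells punched and compounds in DMSO added, DMSO as control. Triplicate plates, 37 °C for 3-4 days; inhibition-zone diameter measured.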

In test [4] the test system is Aspergillus flavus. Nature of the test: Antifungal activity against Aspergillus flavus NCIM No.524 assessed as zone of inhibition by serial plate dilution method. Type of test: functional. The method, boiled down:
as §2

Test [5] has as its system Talaromyces marneffei. Nature of the test: Antifungal activity against Penicillium marneffei by serial plate dilution method. Type of test: functional.
The test system of test [6] is Trichophyton mentagrophytes. Nature of the test: Antifungal activity against Trichophyton mentagrophytes assessed as zone of inhibition by serial plate dilution method. Type of test: functional. The method, boiled down: as §2
Test [7] deals with Escherichia coli. Nature of the test: Antibacterial activity against Escherichia coli ATTC 25922 assessed as zone of inhibition after 16 to 18 hrs by serial plate dilution method. Type of test: functional, ATCC25922. A digest of the protocol:
(§3)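 Agar well diffusion: 20 ml agar per dish seeded with bacterial suspension, excess decanted, dishes held 1 h at 37 °C. Wells punched, compounds in DMSO added at their MIC levels, DMSO wells as control. Zone of inhibition measured.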

In test [8] the test system is Pseudomonas aeruginosa. Nature of the test: Antibacterial activity against Pseudomonas aeruginosa ATTC 27853 assessed as zone of inhibition after 16 to 18 hrs by serial plate dilution method. Type of test: functional, ATCC27853. The method, boiled down: as §3
Test [9] has as its system Aspergillus fumigatus. Nature of the test: Antifungal activity against Aspergillus fumigatus NCIM No.902 assessed as zone of inhibition by serial plate dilution method. Type of test: functional. The method, boiled down:
as §2

Test [10] has as its system Bacillus subtilis. Nature of the test: Antibacterial activity against Bacillus subtilis assessed as zone of inhibition after 16 to 18 hrs by serial plate dilution method. Type of test: functional. The method, boiled down:
as §3

For test [11], the system named is Bacillus subtilis. Nature of the test: Antibacterial activity against Bacillus subtilis after 16 to 18 hrs by serial plate dilution method. Type of test: functional. The method, boiled down:
as §1

Test [12] has as its system Trichophyton mentagrophytes. Nature of the test: Antifungal activity against Trichophyton mentagrophytes by serial plate dilution method. Type of test: functional.
The test system of test [13] is Escherichia coli. Nature of the test: Antibacterial activity against Escherichia coli ATTC 25922 after 16 to 18 hrs by serial plate dilution method. Type of test: functional. The settings on record: ATCC25922. The method, boiled down: as §1
For test [14], the system named is Staphylococcus aureus. Nature of the test: Antibacterial activity against Staphylococcus aureus ATTC 25923 assessed as zone of inhibition after 16 to 18 hrs by serial plate dilution method. Type of test: functional. A digest of the protocol:
as §3

Test [15] has as its system Staphylococcus aureus. Nature of the test: Antibacterial activity against Staphylococcus aureus ATTC 25923 after 16 to 18 hrs by serial plate dilution method. Type of test: functional. A digest of the protocol: as §1
Test [16] has as its system Aspergillus flavus. Nature of the test: Antifungal activity against Aspergillus flavus NCIM No.524 by serial plate dilution method. Type of test: functional.

≈ marks a conversion by molar mass, not a printed value.

Consider `Clc1cc(Cl)c(Cl)c(-c2nc(-c3cccnc3)cs2)c1`, for which the MIC (usually the least concentration at which growth counts as inhibited) turned out to be 6.25 µg/mL (≈ 18.3 µM) with Aspergillus fumigatus [1]; 25 µg/mL (≈ 73.2 µM) in the test with Pseudomonas aeruginosa [2]; 6.25 µg/mL (≈ 18.3 µM) in the test with Talaromyces marneffei [5]; 12.5 µg/mL (≈ 36.6 µM) in the test on Bacillus subtilis [11]; 6.25 µg/mL (≈ 18.3 µM) in test [12]; 12.5 µg/mL (≈ 36.6 µM) in the test with Escherichia coli [13]. In addition, the minimum inhibitory concentration (MIC) in the test on Staphylococcus aureus [15] was 12.5 µg/mL (≈ 36.6 µM); in the test on Aspergillus flavus [16] it was 6.25 µg/mL (≈ 18.3 µM). The “inhibition zone (IZ)” value in the test on Talaromyces marneffei [3] is 16 mm; in the test on Aspergillus flavus [4] it was 16 mm; in test [6], 16 mm; in the test with Escherichia coli [7], 11 mm; with Pseudomonas aeruginosa [8], less than 10 mm; with Aspergillus fumigatus [9], 16 mm. For the same compound, the “inhibition zone (IZ)” value in the test with Bacillus subtilis [10] and in the test with Staphylococcus aureus [14] was 11 mm throughout.
For the compound `O=[N+]([O-])c1ccc(-c2csc(-c3cc(Cl)cc(Cl)c3Cl)n2)cc1`, the MIC with Aspergillus fumigatus [1] was found to be 12.5 µg/mL (≈ 32.4 µM); in the test on Pseudomonas aeruginosa [2], 6.25 µg/mL (≈ 16.2 µM); in the test with Talaromyces marneffei [5], 25 µg/mL (≈ 64.8 µM); against Bacillus subtilis [11], 25 µg/mL (≈ 64.8 µM); in test [12], 25 µg/mL (≈ 64.8 µM); with Escherichia coli [13] it was 6.25 µg/mL (≈ 16.2 µM). In addition, the MIC against Staphylococcus aureus [15] and against Aspergillus flavus [16] was 12.5 µg/mL (≈ 32.4 µM) in each case. Further, the “inhibition zone (IZ)” value in the test on Talaromyces marneffei [3] is given as less than 10 mm; in the test with Aspergillus flavus [4], 11 mm; in test [6], less than 10 mm; in the test on Escherichia coli [7], 16 mm; in the test on Pseudomonas aeruginosa [8], 16 mm; in the test on Aspergillus fumigatus [9], 11 mm. Also, the results for the “inhibition zone (IZ)” value with Bacillus subtilis [10] and with Staphylococcus aureus [14] were less than 10 mm and 11 mm, respectively.
For `COc1ccc(-c2csc(N/N=C/c3cc(Cl)cc(Cl)c3Cl)n2)cc1`, the MIC with Aspergillus fumigatus [1] is 25 µg/mL (≈ 60.6 µM); against Pseudomonas aeruginosa [2], 25 µg/mL (≈ 60.6 µM); with Talaromyces marneffei [5], 25 µg/mL (≈ 60.6 µM); with Bacillus subtilis [11], 25 µg/mL (≈ 60.6 µM); in [12], 12.5 µg/mL (≈ 30.3 µM); in the test with Escherichia coli [13], 25 µg/mL (≈ 60.6 µM). The MIC in the test with Staphylococcus aureus [15] and against Aspergillus flavus [16] was 25 µg/mL (≈ 60.6 µM) each time. The “inhibition zone (IZ)” value with Talaromyces marneffei [3] is less than 10 mm; in the test with Aspergillus flavus [4] it was less than 10 mm; in [6] it was 11 mm; with Escherichia coli [7], less than 10 mm; in the test on Pseudomonas aeruginosa [8], less than 10 mm; in the test with Aspergillus fumigatus [9], less than 10 mm. In addition, the “inhibition zone (IZ)” value in the test on Bacillus subtilis [10] and with Staphylococcus aureus [14] was less than 10 mm in each case.
In the case of `Clc1cc(Cl)c(Cl)c(/C=N/Nc2nc(-c3ccc(-c4ccccc4)cc3)cs2)c1`, the MIC is 6.25 µg/mL (≈ 13.6 µM) in the test with Aspergillus fumigatus [1]; 25 µg/mL (≈ 54.5 µM) with Pseudomonas aeruginosa [2]; 6.25 µg/mL (≈ 13.6 µM) in the test with Talaromyces marneffei [5]; 6.25 µg/mL (≈ 13.6 µM) against Bacillus subtilis [11]; 6.25 µg/mL (≈ 13.6 µM) in test [12]; 25 µg/mL (≈ 54.5 µM) against Escherichia coli [13]. Besides, the MIC in the test with Staphylococcus aureus [15] and with Aspergillus flavus [16] was 6.25 µg/mL (≈ 13.6 µM) throughout. The “inhibition zone (IZ)” value is 16 mm in the test on Talaromyces marneffei [3]; 16 mm with Aspergillus flavus [4]; 16 mm in test [6]; less than 10 mm with Escherichia coli [7]; less than 10 mm in the test on Pseudomonas aeruginosa [8]; 16 mm in the test with Aspergillus fumigatus [9]. For the same compound, the “inhibition zone (IZ)” value with Bacillus subtilis [10] and with Staphylococcus aureus [14] was 16 mm throughout.
With `O=[N+]([O-])c1ccc(-c2csc(N/N=C/c3cc(Cl)cc(Cl)c3Cl)n2)cc1`, the MIC against Aspergillus fumigatus [1] was 25 µg/mL (≈ 58.5 µM); with Pseudomonas aeruginosa [2], 25 µg/mL (≈ 58.5 µM); in the test with Talaromyces marneffei [5] it was 25 µg/mL (≈ 58.5 µM); in the test with Bacillus subtilis [11], 6.25 µg/mL (≈ 14.6 µM); in test [12] it was 25 µg/mL (≈ 58.5 µM); with Escherichia coli [13] it was 25 µg/mL (≈ 58.5 µM). Also, the MIC with Staphylococcus aureus [15] stood at 6.25 µg/mL (≈ 14.6 µM); against Aspergillus flavus [16] it was 25 µg/mL (≈ 58.5 µM). In addition, the “inhibition zone (IZ)” value (in the test with Talaromyces marneffei [3]; with Aspergillus flavus [4]; in [6]; in the test on Escherichia coli [7]; with Pseudomonas aeruginosa [8]; in the test on Aspergillus fumigatus [9]) was less than 10 mm in each case. In addition, the “inhibition zone (IZ)” value with Bacillus subtilis [10] and in the test with Staphylococcus aureus [14] was 16 mm throughout.
As for `Clc1ccc(-c2csc(N/N=C/c3cc(Cl)cc(Cl)c3Cl)n2)cc1`, the MIC with Aspergillus fumigatus [1] was 12.5 µg/mL (≈ 30 µM); with Pseudomonas aeruginosa [2], 25 µg/mL (≈ 59.9 µM); against Talaromyces marneffei [5], 12.5 µg/mL (≈ 30 µM); against Bacillus subtilis [11], 25 µg/mL (≈ 59.9 µM); in [12] it was 12.5 µg/mL (≈ 30 µM); against Escherichia coli [13], 12.5 µg/mL (≈ 30 µM). In addition, the results for the MIC against Staphylococcus aureus [15] and against Aspergillus flavus [16] were 25 µg/mL (≈ 59.9 µM) and 12.5 µg/mL (≈ 30 µM), respectively. In addition, the “inhibition zone (IZ)” value in the test on Talaromyces marneffei [3] was 11 mm; with Aspergillus flavus [4], 11 mm; in test [6] it was 11 mm; in the test with Escherichia coli [7] it was 11 mm; in the test on Pseudomonas aeruginosa [8], less than 10 mm; with Aspergillus fumigatus [9], 11 mm. The “inhibition zone (IZ)” value with Bacillus subtilis [10] and in the test with Staphylococcus aureus [14] was less than 10 mm each time.
Consider `Clc1cc(Cl)c(Cl)c(-c2nc(CN3CCOCC3)cs2)c1`, for which the MIC is 25 µg/mL (≈ 68.7 µM) against Aspergillus fumigatus [1]; 25 µg/mL (≈ 68.7 µM) against Pseudomonas aeruginosa [2]; 12.5 µg/mL (≈ 34.4 µM) in the test with Talaromyces marneffei [5]; 12.5 µg/mL (≈ 34.4 µM) in the test on Bacillus subtilis [11]; 25 µg/mL (≈ 68.7 µM) in [12]; 12.5 µg/mL (≈ 34.4 µM) in the test on Escherichia coli [13]. In addition, the values for the MIC against Staphylococcus aureus [15] and in the test with Aspergillus flavus [16] were 12.5 µg/mL (≈ 34.4 µM) and 25 µg/mL (≈ 68.7 µM), respectively. In addition, the “inhibition zone (IZ)” value in the test with Talaromyces marneffei [3] was 11 mm; with Aspergillus flavus [4], less than 10 mm; in [6], less than 10 mm; in the test with Escherichia coli [7] it was 11 mm; in the test with Pseudomonas aeruginosa [8] it was less than 10 mm; in the test with Aspergillus fumigatus [9], less than 10 mm. Moreover, the “inhibition zone (IZ)” value in the test on Bacillus subtilis [10] and in the test with Staphylococcus aureus [14] was 11 mm throughout.
Regarding `NC(=O)c1cc(-c2csc(-c3cc(Cl)cc(Cl)c3Cl)n2)ccc1O`, the MIC stood at 25 µg/mL (≈ 62.5 µM) in the test with Aspergillus fumigatus [1]; 6.25 µg/mL (≈ 15.6 µM) against Pseudomonas aeruginosa [2]; 6.25 µg/mL (≈ 15.6 µM) in the test on Talaromyces marneffei [5]; 6.25 µg/mL (≈ 15.6 µM) in the test with Bacillus subtilis [11]; 25 µg/mL (≈ 62.5 µM) in test [12]; 6.25 µg/mL (≈ 15.6 µM) against Escherichia coli [13]. Further, the MIC against Staphylococcus aureus [15] and with Aspergillus flavus [16] was 6.25 µg/mL (≈ 15.6 µM) each time. The “inhibition zone (IZ)” value in the test on Talaromyces marneffei [3] is listed as 16 mm; with Aspergillus flavus [4] it was 16 mm; in test [6] it was less than 10 mm; in the test with Escherichia coli [7], 16 mm; with Pseudomonas aeruginosa [8], 16 mm; in the test with Aspergillus fumigatus [9] it was less than 10 mm. Further, the “inhibition zone (IZ)” value with Bacillus subtilis [10] and in the test on Staphylococcus aureus [14] was 16 mm in each case.
